According to ChEMBL document CHEMBL3763019, “Discovery of benzenesulfonamide derivatives as potent PI3K/mTOR dual inhibitors with in vivo efficacies against hepatocellular carcinoma” (Bioorg Med Chem, 2016):

Legend:
[1] = Cytotoxicity against human HCT116 cells after 72 hrs by MTT assay; type: functional, cell-based; settings: HCT-116, 72 h
Method in brief: (§1)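 Log-phase cells at 40,000–50,000 cells/mL in DMEM with 10% FBS and antibiotics were seeded and cultured overnight at 37 °C, 5% CO₂. Compounds were diluted in DMSO/PBS from 10^-4 to 10^-9 M and applied for 72 h. MTT (5 mg/mL stock) was then added for 4 h and absorbance read at 570 nm. IC50 came from nonlinear regression on triplicate wells, averaged.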

A549 = assay: Cytotoxicity against human A549 cells after 72 hrs by MTT assay; type: functional, cell-based; settings: A549, 72 h; method in brief: as §1
[2] = target: T1, Phosphatidylinositol 4,5-bisphosphate 3-kinase catalytic subunit gamma isoform (Homo sapiens, UniProt P48736); assay: Inhibition of PI3K-gamma (unknown origin) after 40 mins by ADP-Glo luminescent kinase assay
Method in brief: (§2)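 Final enzyme was PI3Kβ 4.8 nM and PI3Kγ 7.6 nM. ADP-Glo reagent stopped the reaction (40 min), then detection reagent was added (60 min) and luminescence read. Percent inhibition was derived from RLU.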
Target sequence in this assay (P48736 whole entry, canonical isoform): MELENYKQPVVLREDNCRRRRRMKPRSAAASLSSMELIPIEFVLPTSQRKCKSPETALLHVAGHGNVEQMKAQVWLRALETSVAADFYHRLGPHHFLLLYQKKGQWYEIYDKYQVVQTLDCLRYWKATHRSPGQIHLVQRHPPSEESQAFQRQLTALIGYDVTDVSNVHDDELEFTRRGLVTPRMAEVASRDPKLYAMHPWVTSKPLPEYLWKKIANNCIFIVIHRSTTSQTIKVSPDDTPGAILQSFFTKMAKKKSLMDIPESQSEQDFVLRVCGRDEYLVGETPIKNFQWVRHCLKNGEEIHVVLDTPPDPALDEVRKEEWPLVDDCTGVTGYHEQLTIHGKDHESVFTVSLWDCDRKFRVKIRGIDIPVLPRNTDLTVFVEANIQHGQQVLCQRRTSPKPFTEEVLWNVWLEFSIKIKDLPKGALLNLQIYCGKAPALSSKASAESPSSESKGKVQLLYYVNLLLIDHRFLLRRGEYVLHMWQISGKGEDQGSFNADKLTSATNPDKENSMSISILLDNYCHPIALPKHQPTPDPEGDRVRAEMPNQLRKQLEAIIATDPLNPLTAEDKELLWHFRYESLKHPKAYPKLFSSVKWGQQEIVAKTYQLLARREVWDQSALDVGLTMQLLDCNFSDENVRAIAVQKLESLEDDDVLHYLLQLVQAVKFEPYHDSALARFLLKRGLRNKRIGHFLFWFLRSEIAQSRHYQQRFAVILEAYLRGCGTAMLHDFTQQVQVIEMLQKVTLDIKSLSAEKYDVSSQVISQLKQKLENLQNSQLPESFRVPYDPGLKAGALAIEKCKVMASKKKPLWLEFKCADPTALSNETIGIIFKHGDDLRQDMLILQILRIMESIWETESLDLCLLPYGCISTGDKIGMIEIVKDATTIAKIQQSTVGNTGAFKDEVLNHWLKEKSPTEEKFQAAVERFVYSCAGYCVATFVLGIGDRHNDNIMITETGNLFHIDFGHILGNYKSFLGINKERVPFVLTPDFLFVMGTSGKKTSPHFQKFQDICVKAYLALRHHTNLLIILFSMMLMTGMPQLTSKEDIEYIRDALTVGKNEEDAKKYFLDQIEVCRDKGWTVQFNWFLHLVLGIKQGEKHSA

MDA-MB-231 = assay: Cytotoxicity against human MDA-MB-231 cells after 72 hrs by MTT assay; type: functional, cell-based; settings: MDA-MB-231, 72 h; method in brief: as §1
[3] = Cytotoxicity against human Bel7404 cells after 72 hrs by MTT assay; type: functional, cell-based; settings: BEL-7404, 72 h; method in brief: as §1
[4] = target: T2, Phosphatidylinositol 4,5-bisphosphate 3-kinase catalytic subunit delta isoform (Homo sapiens) (UniProt O00329); assay: Inhibition of PI3K-delta (unknown origin) using PIP2 as substrate at 10 nM incubated for 1 hr by Kinase-Glo luminescent kinase assay
T2 sequence (whole entry): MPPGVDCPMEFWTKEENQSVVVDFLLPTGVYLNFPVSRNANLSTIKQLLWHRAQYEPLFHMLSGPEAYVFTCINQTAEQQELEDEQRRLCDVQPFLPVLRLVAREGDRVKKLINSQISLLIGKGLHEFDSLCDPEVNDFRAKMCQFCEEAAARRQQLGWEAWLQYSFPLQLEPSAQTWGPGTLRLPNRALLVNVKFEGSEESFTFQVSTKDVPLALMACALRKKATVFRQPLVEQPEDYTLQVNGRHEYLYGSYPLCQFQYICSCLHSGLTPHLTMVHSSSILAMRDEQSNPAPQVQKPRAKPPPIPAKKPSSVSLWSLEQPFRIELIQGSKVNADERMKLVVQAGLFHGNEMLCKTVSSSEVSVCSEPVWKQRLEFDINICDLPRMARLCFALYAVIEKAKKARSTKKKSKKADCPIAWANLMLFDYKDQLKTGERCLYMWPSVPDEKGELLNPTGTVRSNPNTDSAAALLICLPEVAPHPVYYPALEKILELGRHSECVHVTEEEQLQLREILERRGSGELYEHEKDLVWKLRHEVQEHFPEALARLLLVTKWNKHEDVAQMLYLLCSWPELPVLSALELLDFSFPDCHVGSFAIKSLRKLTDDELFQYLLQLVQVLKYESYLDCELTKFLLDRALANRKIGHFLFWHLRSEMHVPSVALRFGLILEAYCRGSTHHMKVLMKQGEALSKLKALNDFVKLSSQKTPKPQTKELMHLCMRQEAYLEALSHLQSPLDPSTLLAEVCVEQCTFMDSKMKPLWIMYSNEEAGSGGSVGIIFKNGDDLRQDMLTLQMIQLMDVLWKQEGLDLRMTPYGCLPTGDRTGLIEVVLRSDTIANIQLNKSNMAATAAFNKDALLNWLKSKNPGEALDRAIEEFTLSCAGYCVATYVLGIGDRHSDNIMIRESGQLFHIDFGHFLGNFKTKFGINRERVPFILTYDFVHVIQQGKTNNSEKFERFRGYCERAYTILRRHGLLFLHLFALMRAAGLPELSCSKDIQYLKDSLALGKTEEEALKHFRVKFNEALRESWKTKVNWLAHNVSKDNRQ
Method in brief: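 Final PIP2 was 50 µM and ATP 25 µM; PI3Kδ was 1.65 nM. Reactions ran 1 h at room temperature, then Kinase-Glo was added for 15 min before reading luminescence. Percent inhibition was derived from RLU. Dose-response used ten 3-fold dilutions (top 100 or 500 nM) in duplicate.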

[5] = target: T3, Phosphatidylinositol 4,5-bisphosphate 3-kinase catalytic subunit beta isoform (Homo sapiens, UniProt P42338); assay: Inhibition of PI3K-beta (unknown origin) at 10 nM after 40 mins by ADP-Glo luminescent kinase assay; method in brief: as §2
Target sequence in this assay (P42338 whole entry, looked up, canonical isoform): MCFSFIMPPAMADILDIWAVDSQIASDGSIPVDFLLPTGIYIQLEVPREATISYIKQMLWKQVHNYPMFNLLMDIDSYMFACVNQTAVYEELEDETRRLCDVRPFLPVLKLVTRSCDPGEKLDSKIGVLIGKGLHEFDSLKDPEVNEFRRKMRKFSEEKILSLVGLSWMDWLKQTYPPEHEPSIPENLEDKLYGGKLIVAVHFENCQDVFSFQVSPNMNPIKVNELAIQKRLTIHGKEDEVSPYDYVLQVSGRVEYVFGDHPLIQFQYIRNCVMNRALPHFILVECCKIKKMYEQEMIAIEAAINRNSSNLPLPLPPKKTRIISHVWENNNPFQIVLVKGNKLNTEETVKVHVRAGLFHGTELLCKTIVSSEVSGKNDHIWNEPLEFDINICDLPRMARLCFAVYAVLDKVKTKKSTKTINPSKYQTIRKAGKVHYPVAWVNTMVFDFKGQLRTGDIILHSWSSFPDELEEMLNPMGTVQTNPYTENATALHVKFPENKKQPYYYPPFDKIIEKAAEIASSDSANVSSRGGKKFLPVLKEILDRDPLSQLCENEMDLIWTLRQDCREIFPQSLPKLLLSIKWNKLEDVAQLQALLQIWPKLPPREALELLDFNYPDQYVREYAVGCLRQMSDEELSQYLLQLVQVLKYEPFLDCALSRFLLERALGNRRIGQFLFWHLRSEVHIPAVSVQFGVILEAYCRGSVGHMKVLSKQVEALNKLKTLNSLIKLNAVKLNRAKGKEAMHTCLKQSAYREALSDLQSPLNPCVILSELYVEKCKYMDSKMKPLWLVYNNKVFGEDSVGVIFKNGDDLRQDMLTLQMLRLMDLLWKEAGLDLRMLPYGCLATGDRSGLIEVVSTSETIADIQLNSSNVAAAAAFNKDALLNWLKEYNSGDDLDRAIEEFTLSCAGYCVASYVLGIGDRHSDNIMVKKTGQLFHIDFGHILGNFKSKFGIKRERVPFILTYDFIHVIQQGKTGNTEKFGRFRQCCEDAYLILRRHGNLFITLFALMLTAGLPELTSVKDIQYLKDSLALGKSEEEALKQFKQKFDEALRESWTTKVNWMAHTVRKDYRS

[6] = Half life in rat liver microsomes; type: ADME
[7] = target: Phosphatidylinositol 4,5-bisphosphate 3-kinase catalytic subunit alpha isoform (Homo sapiens, UniProt P42336); assay: Inhibition of PI3K-alpha (unknown origin) using PIP2 as substrate incubated for 1 hr by Kinase-Glo luminescent kinase assay
Phosphatidylinositol 4,5-bisphosphate 3-kinase catalytic subunit alpha isoform, sequence (P42336 whole entry, canonical isoform): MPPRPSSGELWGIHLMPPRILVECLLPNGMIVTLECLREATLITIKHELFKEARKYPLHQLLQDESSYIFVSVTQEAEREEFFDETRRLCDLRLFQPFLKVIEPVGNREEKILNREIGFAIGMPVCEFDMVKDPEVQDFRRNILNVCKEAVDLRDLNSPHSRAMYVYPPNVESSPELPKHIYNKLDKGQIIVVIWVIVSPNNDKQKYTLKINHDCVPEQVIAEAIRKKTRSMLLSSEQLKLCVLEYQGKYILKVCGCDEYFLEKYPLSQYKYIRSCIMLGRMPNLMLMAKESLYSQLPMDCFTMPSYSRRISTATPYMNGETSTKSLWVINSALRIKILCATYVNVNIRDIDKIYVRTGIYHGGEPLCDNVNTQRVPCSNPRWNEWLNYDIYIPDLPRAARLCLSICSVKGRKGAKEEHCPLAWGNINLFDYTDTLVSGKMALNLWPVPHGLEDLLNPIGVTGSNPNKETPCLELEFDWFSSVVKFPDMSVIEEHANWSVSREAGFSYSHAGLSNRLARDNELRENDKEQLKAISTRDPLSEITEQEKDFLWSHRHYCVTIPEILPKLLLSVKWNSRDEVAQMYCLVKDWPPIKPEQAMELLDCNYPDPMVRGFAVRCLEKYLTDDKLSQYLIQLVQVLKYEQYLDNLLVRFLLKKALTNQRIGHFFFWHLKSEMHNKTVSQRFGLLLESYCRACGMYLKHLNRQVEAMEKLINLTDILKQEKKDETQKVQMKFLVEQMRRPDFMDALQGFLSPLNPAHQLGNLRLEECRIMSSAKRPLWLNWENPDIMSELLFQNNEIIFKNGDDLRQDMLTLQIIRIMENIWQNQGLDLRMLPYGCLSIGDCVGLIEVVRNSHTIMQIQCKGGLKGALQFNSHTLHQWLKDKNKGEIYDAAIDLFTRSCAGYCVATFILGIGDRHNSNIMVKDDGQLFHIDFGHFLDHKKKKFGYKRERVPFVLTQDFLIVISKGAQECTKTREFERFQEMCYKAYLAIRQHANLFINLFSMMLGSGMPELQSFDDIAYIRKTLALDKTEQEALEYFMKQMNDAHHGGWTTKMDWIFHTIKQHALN

[8] = target: T1, Phosphatidylinositol 4,5-bisphosphate 3-kinase catalytic subunit gamma isoform; assay: Inhibition of PI3K-gamma (unknown origin) at 10 nM after 40 mins by ADP-Glo luminescent kinase assay; method in brief: as §2
Target sequence in this assay (P48736 whole entry, looked up, canonical isoform): as the sequence (P48736 whole entry, canonical isoform) above

[9] = Antitumor activity against human Bel7404 cells xenografted in BALB/c nude mouse assessed as reduction in tumor volume at 50 mg/kg, po qd for 14 consecutive days relative to control; type: functional, BEL-7404; design: scale not given: the % may be the effect or the level left
Method in brief: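 Male BALB/c nude mice carried implanted BEL-7404 tumours and were randomized once tumours reached 100–300 mm³ (about 12 days); there were 6 per treated group and 8 controls. Drug in 5% polysorbate 80/water was given orally once daily for 14 days from day 13. Tumour volume (1/2·a·b·b) and body weight were tracked, with sacrifice on day 29. The read-out was relative tumour volume versus vehicle, reported as mean SE.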

[10] = target: T3, Phosphatidylinositol 4,5-bisphosphate 3-kinase catalytic subunit beta isoform; assay: Inhibition of PI3K-beta (unknown origin) after 40 mins by ADP-Glo luminescent kinase assay
Method in brief: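 ADP-Glo reagent stopped the reaction (40 min), then detection reagent was added (60 min) and luminescence read. Percent inhibition was derived from RLU.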
Target sequence in this assay (P42338 whole entry, canonical isoform): as the sequence (P42338 whole entry, looked up, canonical isoform) above

[11] = target: Serine/threonine-protein kinase mTOR (Homo sapiens, UniProt P42345); assay: Inhibition of mTOR kinase (unknown origin) assessed as suppression of ULight-4E-BP1 substrate phosphorylation incubated for 1 hr by lance ultra assay
[12] = target: Phosphatidylinositol 4,5-bisphosphate 3-kinase catalytic subunit delta isoform (Homo sapiens, UniProt O00329); assay: Inhibition of PI3K-delta (unknown origin) using PIP2 as substrate incubated for 1 hr by Kinase-Glo luminescent kinase assay

IC50 [2] [nM] | inhibition [4] [%] | inhibition [5] [%] | half-life [6] [min] | IC50 [7] [nM] | inhibition [8] [%] | IC50 [10] [nM] | IC50 [11] [nM] | IC50 [12] [nM] | Compound | IC50 [1] [nM] | IC50 (A549) [nM] | IC50 (MDA-MB-231) [nM] | IC50 [3] [nM] | Activity [9] [%]
 | 6.1 | 41 | 18.8 | 3.7 | 81 |  |  |  | COc1ncc(-c2ccc3nccc(C#CCN(C)C)c3c2)cc1NS(=O)(=O)c1ccc(F)cc1F | 1080 | 110 | 1670 | 230 | 
 | 35 | 70 | 36.9 | 2.1 | 96 |  |  |  | COc1ncc(-c2ccc3nccc(C#CCN4CCOCC4)c3c2)cc1NS(=O)(=O)c1ccc(F)cc1F | 510 | 240 | 1990 | 40 | 
4 | 20.7 | 30 | 46.5 | 5.5 | 82 | 23 | 9.9 | 19 | CCOC(=O)N1CCN(CC#Cc2ccnc3ccc(-c4cnc(OC)c(NS(=O)(=O)c5ccc(F)cc5F)c4)cc23)CC1 | 1390 | 110 | 3810 | 480 | 
 | 4.6 | 11 |  | 61 | 59 |  |  |  | COc1ncc(-c2ccc3nccc(C#CCN4CCCCC4C)c3c2)cc1NS(=O)(=O)c1ccc(F)cc1F (centres undefined) | 4520 | 1350 | 4730 | 1140 | 
 | 3 | 1.4 |  | 37 | 55 |  |  |  | COc1ncc(-c2ccc3nccc(C#CCN4CCCCC4)c3c2)cc1NS(=O)(=O)c1ccc(F)cc1F | 3610 | 1810 | 10300 | 2300 | 
 | 7.7 | 5.8 |  | 70 | 49 |  |  |  | COc1ncc(-c2ccc3nccc(C#CCN4CCC(C)CC4)c3c2)cc1NS(=O)(=O)c1ccc(F)cc1F | 4020 | 2900 | 7990 | 1550 | 

Second part, the molecule before the results:

Compound | IC50 [2] [nM] | inhibition [4] [%] | inhibition [5] [%] | half-life [6] [min] | IC50 [7] [nM] | inhibition [8] [%] | IC50 [10] [nM] | IC50 [11] [nM] | IC50 [12] [nM] | IC50 [1] [nM] | IC50 (A549) [nM] | IC50 (MDA-MB-231) [nM] | IC50 [3] [nM] | Activity [9] [%]
COc1ncc(-c2ccc3nccc(-c4ccnnc4)c3c2)cc1NS(=O)(=O)c1ccc(F)cc1F [OMIPALISIB] | 0.6 |  |  |  |  |  |  |  |  | 10 | 600 | 130 | 10 | 
CNC(=O)c1cc(Oc2ccc(NC(=O)Nc3ccc(Cl)c(C(F)(F)F)c3)cc2)ccn1 [SORAFENIB] |  |  |  |  |  |  |  |  |  |  |  |  |  | 44
COc1ncc(-c2ccc3nccc(C#CCN(C4CCCCC4)C4CCCCC4)c3c2)cc1NS(=O)(=O)c1ccc(F)cc1F |  | 3.2 | 13 |  | > 100 | 10 |  |  |  | 11700 | 12000 | 27700 | 6100 | 
COc1ncc(-c2ccc3nccc(C#CCN(C)CCO)c3c2)cc1NS(=O)(=O)c1ccc(F)cc1F |  | 16 | 57 | 28.4 | 3.9 | 90 |  |  |  | 1150 | 1010 | 2800 | 80 | 
CCN(CC)CC#Cc1ccnc2ccc(-c3cnc(OC)c(NS(=O)(=O)c4ccc(F)cc4F)c3)cc12 |  | 1.2 | 21 |  | 33 | 68 |  |  |  | 2270 | 2430 | 2680 | 300 | 
COc1ncc(-c2ccc3nccc(C#CCN(C)C)c3c2)cc1NS(=O)(=O)c1ccc(F)cc1 |  | 10 | 17 |  | 32 | 70 |  |  |  | 1340 | 970 | 2080 | 1160 | 
